What follows are compounds tested against Human immunodeficiency virus type 1 reverse transcriptase (Human immunodeficiency virus 1, UniProt Q72547) (assay: The compound was tested for the inhibition of human immunodeficiency virus-1 reverse transcriptase(HIV-1 RT).).
Outline: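 Ki by kinetics: HIV-1 RT p66 at 60 ng/mL with 0.4 μM poly(rA)-oligo(dT), inhibitor, and [3H]TTP varied over 4-20 μM, in pH 8.0 Tris buffer with 6 mM MgCl2, 8 mM DTT, 80 mM KCl. Incubated 37 °C for 30 min, then EDTA quench. 3H incorporation counted on DE-81 paper; Ki taken from double-reciprocal plots.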

Row | Ki [µM] | SMILES
1 | 19.1 | Cc1cn([C@H]2C[C@@H](O)[C@@H](OP(=O)(O)NP(=O)(O)NP(=O)(O)O)O2)c(=O)[nH]c1=O
2 | 22 | Cc1cn([C@H]2C[C@@H](N=[N+]=[N-])[C@@H](OP(=O)(O)NP(=O)(O)OP(=O)(O)O)O2)c(=O)[nH]c1=O
3 | 15 | Cc1cn([C@H]2CC[C@@H](OP(=O)(O)NP(=O)(O)OP(=O)(O)O)O2)c(=O)[nH]c1=O
